Laboratory results: ChEMBL document CHEMBL1133605, “3,5-Bis(trifluoromethyl)pyrazoles: a novel class of NFAT transcription factor regulator” (J Med Chem, 2000)

What was measured:
[1] = species on record: Homo sapiens; assay: In vitro protein binding in human serum at 5 ug/ml; assay type: ADME
Summary of the method: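 Samples were incubated 30 min at room temperature, then ultrafiltered through a 30 000 MW cutoff device at 2000g for 25 min at room temperature. Free drug in the filtrate was quantified by HPLC.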

[2] = species on record: Homo sapiens; assay: Inhibition of interleukin-2 (IL-2) synthesis in human whole blood stimulated by PMA/ionomycin.; assay type: functional
Summary of the method: (§1)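 Heparinized human whole blood was added to serially diluted compound and stimulated with a PMA (50 ng/mL) plus ionomycin mixture. After 24 h, plasma was collected by centrifugation and IL-2 was measured by in-house ELISA.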

[3] = Area under curve in rat at 4 mpk upon peroral administration; assay type: ADME, organism-based; details: in vivo, po, 4 mg/kg
[4] = Oral bioavailability in rat (dose 4 mg/kg); assay type: ADME, organism-based; details: in vivo
[5] = Half-life in rat at 4 mpk upon peroral administration; assay type: ADME, organism-based; details: in vivo, po, 4 mg/kg
[6] = Maximum concentration in rat at 4 mpk upon peroral administration; assay type: ADME, organism-based; design: dose 4 mpk, route oral; details: in vivo, po, 4 mg/kg
[7] = species on record: Homo sapiens; assay: Tested for interleukin-2 (IL-2) synthesis inhibition in human whole blood stimulated by PMA/ionomycin.; assay type: functional; summary of the method: as §1
[8] = Resistance evaluated in an ascaris-induced nonhuman primate model of asthma after 6 hour at 30 mg/kg dose; assay type: functional
Summary of the method: (§2)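 Antigen (Ascaris) inhalation challenge in nonhuman primates, with oral gavage dosing at -26, -2 and +22 h relative to inhalation. Respiratory system resistance was measured at baseline, at +10 min (immediate response) and at +6 h (late phase). Data are mean percentage inhibition versus crossover vehicle control, with paired t-test.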

[9] = Bronchoalveolar lavages was collected after 6 hr in an ascaris-induced nonhuman primate model of asthma at 30 mg/kg dose (for IL-5); assay type: functional
Summary of the method: (§3)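 Ascaris-induced asthma model in nonhuman primates. Dosing by oral gavage at -26, -2 and +22 h relative to antigen inhalation. Bronchoalveolar lavage was taken at day -5 (baseline), at +6 h for IL-5, IL-8 and eotaxin, and at +48 h for eosinophil influx. Data are mean percentage inhibition versus crossover vehicle control, with paired t-test.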

[10] = Bronchoalveolar lavages was collected after 6 hr in an ascaris-induced nonhuman primate model of asthma at 30 mg/kg dose (for IL-8); assay type: functional; summary of the method: as §3
[11] = Bronchoalveolar lavages was collected after 6 hr in an ascaris-induced nonhuman primate model of asthma at 30 mg/kg dose (for eotaxin); assay type: functional; summary of the method: as §3
[12] = Resistance evaluated in an ascaris-induced nonhuman primate model of asthma after 10 min at 30 mg/kg dose; assay type: functional; summary of the method: as §2
[13] = Bronchoalveolar lavages was collected after 48 hr in an ascaris-induced nonhuman primate model of asthma (for eosinophil influx, eos) at 25 mg/kg dose; assay type: functional; details: dose 30 mg/kg; in the assay text read “30 mg/kg” for “25 mg/kg”; summary of the method: as §3
[14] = Bronchoalveolar lavages was collected after 6 hr in an ascaris-induced nonhuman primate model of asthma at 25 mg/kg dose (for IL-5); assay type: functional; summary of the method: as §3
[15] = Bronchoalveolar lavages was collected after 6 hr in an ascaris-induced nonhuman primate model of asthma at 25 mg/kg dose (for eotaxin); assay type: functional; summary of the method: as §3
[16] = Resistance evaluated in an ascaris-induced nonhuman primate model of asthma after 6 hour at 25 mg/kg dose; assay type: functional; summary of the method: as §2
[17] = Bronchoalveolar lavages was collected after 48 hr (for eosinophil influx, eos) at 25 mg/kg dose; assay type: functional; summary of the method: as §3
[18] = Bronchoalveolar lavages was collected after 6 hr in an ascaris-induced nonhuman primate model of asthma at 1 mg/kg dose (for IL-8); assay type: functional; summary of the method: as §3
[19] = Bronchoalveolar lavages was collected after 6 hr in an ascaris-induced nonhuman primate model of asthma at 1 mg/kg dose (for eotaxin); assay type: functional; summary of the method: as §3
[20] = Resistance evaluated in an ascaris-induced nonhuman primate model of asthma after 6 hour at 1 mg/kg dose; assay type: functional; summary of the method: as §2
[21] = Resistance evaluated in an ascaris-induced nonhuman primate model of asthma after 10 min at 1 mg/kg dose; assay type: functional; summary of the method: as §2
[22] = Bronchoalveolar lavages was collected after 6 hr in an ascaris-induced nonhuman primate model of asthma at 1 mg/kg dose (for IL-5); assay type: functional; summary of the method: as §3
[23] = Inhibition of eosinophil influx in bronchoalveolar lavage after 48 hr at 1 mg/kg dose

| Compound | Binding [1] [%] | IC50 [2] [µM] | AUC [3] [ng·h/mL] | bioavailability [4] [%] | half-life [5] [h] | Cmax [6] [ng/mL] | also measured |
| --- | --- | --- | --- | --- | --- | --- | --- |
| O=C(Nc1ccc(-n2nc(C(F)(F)F)cc2C(F)(F)F)cc1)c1ccncc1 | 99.7 | 0.701 |  |  |  |  |  |
| O=C(Nc1ccc(-n2nc(C(F)(F)F)cc2[N+](=O)[O-])cc1)c1ccncc1F |  | 0.44 | 310 | 18 | 1.7 | 220 |  |
| O=C(Nc1ccc(-n2nc(C(F)(F)F)cc2C(F)(F)F)cc1)c1cc(F)cc(F)c1F | 99.9 | 1.47 |  |  |  |  |  |
| O=C(Nc1ccc(-n2nc(C(F)(F)F)cc2C(F)(F)F)cc1)c1ccncc1F | 99.7 | 0.496 |  |  |  |  |  |
| O=C(Nc1ccc(-n2nc(C(F)(F)F)cc2C(F)(F)F)cc1)c1ccc(Cl)cc1 | 99.9 | 6.03 |  |  |  |  |  |
| O=C(Nc1ccc(-n2[nH]c(C(F)(F)F)cc2=O)cc1)c1ccncc1F |  |  |  |  |  |  | inhibition [7]: 16% |
| CSc1cc(C(F)(F)F)nn1-c1ccc(NC(=O)c2ccncc2F)cc1 |  | 0.944 | 7790 | 63 | 5.2 | 870 |  |
| O=C(Nc1ccc(-n2nc(C(F)(F)F)cc2C(F)(F)F)cc1)c1ccccc1Cl | 99.9 | 0.914 |  |  |  |  |  |
| C/C=C/C[C@@H](C)[C@@H](O)[C@H]1C(=O)N[C@@H](CC)C(=O)N(C)CC(=O)N(C)[C@@H](CC(C)C)C(=O)N[C@@H](C(C)C)C(=O)N(C)[C@@H](CC(C)C)C(=O)N[C@@H](C)C(=O)N[C@H](C)C(=O)N(C)[C@@H](CC(C)C)C(=O)N(C)[C@@H](CC(C)C)C(=O)N(C)[C@@H](C(C)C)C(=O)N1C [CYCLOSPORINE] |  |  |  |  |  |  | inhibition [14]: 92%; inhibition [15]: 62%; inhibition [16]: 90%; inhibition [17]: 137% |
| O=C(Nc1ccc(-n2nc(C(F)(F)F)cc2C(F)(F)F)cc1)c1ccccc1F | 99.9 | 2.27 |  |  |  |  |  |
| COc1cc(C(F)(F)F)nn1-c1ccc(NC(=O)c2ccccc2F)cc1 |  | 0.57 | 970 | 26 |  | 70 |  |
| Cc1nnsc1C(=O)Nc1ccc(-n2nc(C(F)(F)F)cc2C(F)(F)F)cc1 | 99.8 | 1.74 |  |  |  |  |  |
| CC(=O)c1cc(C(F)(F)F)nn1-c1ccc(NC(=O)c2ccccc2F)cc1 |  | 1.57 | 1110 | 5 |  | 120 |  |
| O=C(Nc1ccc(-n2nc(C(F)(F)F)cc2C(F)(F)F)cc1)c1cccc(F)c1F | 99.9 | 0.405 |  |  |  |  |  |
| Cc1noc(C)c1C(=O)Nc1ccc(-n2nc(C(F)(F)F)cc2C(F)(F)F)cc1 | 99.6 | 1.98 |  |  |  |  |  |
| C[C@]12C=CC(=O)C=C1CC[C@@H]1[C@@H]2[C@@H](O)C[C@@]2(C)[C@H]1CC[C@]2(O)C(=O)CO [PREDNISOLONE] |  |  |  |  |  |  | inhibition [18]: 9%; inhibition [19]: 67%; inhibition [20]: 57%; inhibition [21]: 24%; inhibition [22]: 94%; inhibition [23]: 106% |

More lines, in order of falling IC50 [2], values ahead:

| Binding [1] [%] | IC50 [2] [µM] | AUC [3] [ng·h/mL] | bioavailability [4] [%] | half-life [5] [h] | Cmax [6] [ng/mL] | Compound | also measured |
| --- | --- | --- | --- | --- | --- | --- | --- |
| 99.9 | 0.372 |  |  |  |  | O=C(Nc1ccc(-n2nc(C(F)(F)F)cc2C(F)(F)F)cc1)c1cc(F)ccc1F |  |
|  | 0.304 | 3240 | 31 | 6.2 | 280 | N#Cc1cc(C(F)(F)F)nn1-c1ccc(NC(=O)c2ccccc2F)cc1 |  |
|  | 0.288 | 16400 | 94 | 7.2 | 1040 | O=C(Nc1ccc(-n2nc(C(F)(F)F)cc2Br)cc1)c1ccncc1F |  |
|  | 0.261 | 3050 | 68 | 1 | 1480 | COc1cc(C(F)(F)F)nn1-c1ccc(NC(=O)c2ccncc2F)cc1 |  |
|  | 0.24 | 10900 | 78 | 4.3 | 1090 | N#Cc1cc(C(F)(F)F)nn1-c1ccc(NC(=O)c2ccncc2F)cc1 |  |
|  | 0.182 | 7750 | 74 | 6.8 | 610 | O=C(Nc1ccc(-n2nc(C(F)(F)F)cc2OC(F)F)cc1)c1ccncc1F | inhibition [8]: 69%; inhibition [9]: 73%; inhibition [10]: 69%; inhibition [11]: 56%; inhibition [12]: 61%; inhibition [13]: 185% |
|  | 0.158 | 11000 | 79 | 4.8 | 780 | O=C(Nc1ccc(-n2nc(C(F)(F)F)cc2Cl)cc1)c1ccncc1F |  |
